The source of these data is ChEMBL document CHEMBL1124344, “5-Piperazinylalkyl-2(3H)-oxazolones with neuroleptic activity” (J Med Chem, 1989).

One may read the inhibition in vivo as the change of the read-out against control, counted positive when it falls. A low value points to little suppression. The term LD50 denotes the dose expected to kill half of the subjects tested. In general, ED50 refers to the dose at which the effect has come halfway, by size or by number of responders.

In series [1] the test system is Mus musculus. The series is described as follows: Antagonistic activity against amphetamine-induced Hypermobility in mice, by administering perorally at a dose of 100 mg/kg. It counts as functional. Particulars: route oral. The procedure, abridged:
(§1)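 Male mice in groups of five, fasted overnight, given oral drug in arabic gum suspension (10 mL/kg) 1 or 5 h ahead. Amphetamine 4 mg/kg ip given 30 min after drug. Ten minutes later locomotion is recorded for 15 min in a photocell actophotometer. ED50 is 50% reduction versus control hypermotility, by probit analysis. Parenthetical entries give the maximal dose and percent activity.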

Series [2] can be described thus: Lethal dose in mice (LD50) following i.p. dosing. The following applies: mouse, in vivo, ip. The format is toxicity, organism-based. Summed up:
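Acute toxicity tested in mice by the intraperitoneal route. LD50 is the dose killing 50% of treated mice, computed by Finney probit analysis; values are approximate.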

For series [3], the system named is Mus musculus. Description: Inhibition of spontaneous motor activity in mice, by administering perorally at a dose of 125 mg/kg. It counts as functional. The following applies: route oral. Summed up:
(§2)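 Mice fasted overnight, then dosed orally with compound (weighed as base) suspended in arabic gum, 10 mL/kg, with vehicle controls; 1 h pretreatment for screening tests, 1 or 5 h for others. Groups of five; locomotor activity counted 10 min in photocell activity cage, at least two groups per dose. ED50 = dose giving 50% inhibition versus controls, by probit analysis.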

The subject of series [4] is Rattus norvegicus. Description: Antagonistic activity against apomorphine-induced stereotypy in rats, by administering perorally at a dose of 100 mg/kg. The format is functional. Particulars: route oral. The procedure, abridged:
(§3)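 Male rats fasted overnight and given oral doses in arabic gum suspension (10 mL/kg) 1 h, or 1 and 5 h, before challenge. Apomorphine 3 mg/kg iv, with stereotypy observed 20 min later. ED50 is the dose inhibiting stereotypy in 50% of rats, per Janssen's method. Parenthetical entries give the maximal dose and percent activity.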

For series [5], the system named is Rattus norvegicus. Description: Activity to evoke catalepsy in rats, by administering perorally at a dose of 100 mg/kg. Particulars: route oral, read-out: Inhibition. The format is functional. The procedure, abridged:
(§4)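 Rats fasted overnight and given oral doses in arabic gum suspension (10 mL/kg), 1 h before screening or 1 and 5 h before profile testing. Forelegs placed on a horizontal bar 7 cm high, three times at 5-min intervals. Immobility of at least 15 s counts as catalepsy. ED50 is the dose giving catalepsy in 50% of rats, by probit analysis. Parenthetical entries give the maximal dose and percent activity.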

Series [6] relates to Mus musculus. Description: Inhibition of spontaneous motor activity in mice, by administering perorally. It counts as functional. Particulars: po. Summed up:
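Mice in groups of five were dosed orally with gum arabic suspensions at 10 mL/kg after an overnight fast, with a vehicle control group. Locomotion was counted for 10 min in a photocell activity cage, in at least two groups per dose. ED50, by probit analysis, is the dose giving 50% inhibition against controls.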

The test system of series [7] is Rattus norvegicus. The series is described as follows: Antagonistic activity against apomorphine-induced stereotypy in rats, by administering perorally at a dose of 200 mg/kg. It counts as functional. Particulars: route oral. Summed up: as §3
Series [8] deals with Mus musculus. Description: Inhibition of amphetamine-induced hypermobility in mice following p.o. administration. The format is functional. The following applies: po. The procedure, abridged:
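Compounds were given orally to male mice (gum arabic suspension, 10 mL/kg, fasted) in groups of five. Amphetamine 4 mg/kg ip followed 30 min later. After another 10 min, motility was recorded for 15 min with a photocell actophotometer. ED50, by probit analysis, is the dose giving 50% reduction against controls.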

Series [9] relates to Mus musculus. Description: Inhibition of spontaneous motor activity in mice, by administering perorally at a dose of 90 mg/kg. The format is functional. Particulars: route oral. Summed up:
as §2

For series [10], the system named is Rattus norvegicus. The series is described as follows: Antagonistic activity against apomorphine-induced stereotypy in rats, by administering perorally at a dose of 90 mg/kg. It counts as functional. The following applies: route oral. Summed up: as §3
Series [11] concerns Rattus norvegicus. Description: Activity to evoke catalepsy in rats, by administering perorally at a dose of 90 mg/kg. The format is functional. Particulars: route oral. Summed up: as §4
For series [12], the system named is Mus musculus. Description: Antagonistic activity against amphetamine-induced Hypermobility in mice, by administering perorally at a dose of 20 mg/kg. The format is functional. The following applies: route oral. The procedure, abridged: as §1
In series [13] the test system is Mus musculus. Description: Inhibition of spontaneous motor activity in mice, by administering perorally at a dose of 20 mg/kg. The following applies: route oral. It counts as functional. The procedure, abridged: as §2
The test system of series [14] is Rattus norvegicus. Description: Antagonistic activity against apomorphine-induced stereotypy in rats, by administering perorally at a dose of 20 mg/kg. The format is functional. Particulars: route oral. Summed up: as §3
Series [15] concerns Rattus norvegicus. The series is described as follows: Activity to evoke catalepsy in rats, by administering perorally at a dose of 20 mg/kg. The following applies: route oral, read-out: Inhibition. The format is functional. Summed up: as §4
In series [16] the test system is Mus musculus. Description: Antagonistic activity against amphetamine-induced Hypermobility in mice, by administering perorally at a dose of 70 mg/kg. It counts as functional. Particulars: route oral. Summed up: as §1
Series [17] deals with Mus musculus. Description: Inhibition of spontaneous motor activity in mice, by administering perorally at a dose of 70 mg/kg. It counts as functional. Particulars: route oral. The procedure, abridged:
as §2

Series [18] has as its system Rattus norvegicus. Description: Activity to evoke catalepsy in rats, by administering perorally at a dose of 70 mg/kg. The format is functional. Particulars: route oral. Summed up: as §4
Series [19] has as its system Rattus norvegicus. Description: Antagonistic activity against apomorphine-induced stereotypy in rats, by administering perorally. The following applies: po. It counts as functional. Summed up:
as §3

The test system of series [20] is Rattus norvegicus. Description: Antagonistic activity against apomorphine-induced stereotypy in rats, by administering perorally at a dose of 60 mg/kg. The format is functional. The following applies: route oral. The procedure, abridged:
as §3

In series [21] the test system is Rattus norvegicus. The series is described as follows: Activity to evoke catalepsy in rats, by administering perorally at a dose of 60 mg/kg. It counts as functional. The following applies: route oral. Summed up:
as §4

For `O=c1oc(CCN2CCN(c3ccccc3)CC2)c(-c2ccc(F)cc2)n1-c1ccccc1`, the inhibition in vivo at 100 mg/kg in the series with Mus musculus [1] and with Rattus norvegicus [4] was 0% throughout. For the same molecule, the LD50 in [2] is over 1000 mg/kg. Further, the inhibition in vivo at 125 mg/kg with Mus musculus [3] came out at 0%. In addition, the percent of rats showing catalepsy at 100 mg/kg in the series with Rattus norvegicus [5] came out at 0%.

The molecule `Oc1nc(-c2ccc(F)cc2)c(CCN2CCN(c3ccccn3)CC2)o1` had an ED50 in the series with Mus musculus [6] of 38 mg/kg. The molecule further registered an inhibition in vivo at 100 mg/kg with Mus musculus [1] of 0%. In addition, in [2], the LD50 was over 1000 mg/kg. Further, the percent of rats showing catalepsy at 100 mg/kg with Rattus norvegicus [5] turned out to be 0%. This molecule also registered an inhibition in vivo at 200 mg/kg in the series with Rattus norvegicus [7] of 30%.

`Oc1nc(-c2ccc(F)cc2)c(CCN2CCN(c3cc(Cl)ccc3Cl)CC2)o1` registered an ED50 in the series with Mus musculus [8] of 10 mg/kg. The LD50 in series [2] came out at 750 mg/kg. In addition, the inhibition in vivo at 90 mg/kg came out at 45% in the series on Mus musculus [9], 0% in the series on Rattus norvegicus [10] and 0% in the series on Rattus norvegicus [11].

Turning to `Oc1nc(-c2ccc(F)cc2)c(CCN2CCN(c3cc(Cl)c(Cl)cc3Cl)CC2)o1`, the inhibition in vivo at 20 mg/kg in the series with Mus musculus [12], with Mus musculus [13] and in the series on Rattus norvegicus [14] was 0% each time. The 50% lethal dose (LD50) in [2] worked out at 750 mg/kg. For the same molecule, in the series with Rattus norvegicus [15], the percent of rats showing catalepsy at 20 mg/kg was 0%.

In the case of `COc1ccc(-c2nc(O)oc2CCN2CCN(c3ccccc3)CC2)cc1`, the inhibition in vivo at 70 mg/kg came to 27% in the series on Mus musculus [16], 26% in the series with Mus musculus [17] and 0% with Rattus norvegicus [18]. In series [2], this molecule yielded an LD50 of 350 mg/kg. Further, it took a dose of 47 mg/kg to reach the 50% effect level in the series on Rattus norvegicus [19] (ED50).

With `Cc1ccccc1N1CCN(CCc2oc(O)nc2-c2ccc(F)cc2)CC1`, the ED50 in the series with Mus musculus [8] stood at 8.6 mg/kg; in the series with Mus musculus [6], 6.3 mg/kg. Further, the 50% lethal dose (LD50) in series [2] is 250 mg/kg. For the same molecule, the inhibition in vivo at 60 mg/kg with Rattus norvegicus [20] and in the series on Rattus norvegicus [21] was 0% throughout.

As for `Oc1nc(-c2ccc(F)cc2)c(CCN2CCN(c3ccc(Cl)c(Cl)c3Cl)CC2)o1`, the inhibition in vivo at 20 mg/kg in the series with Mus musculus [12], in the series on Mus musculus [13] and in the series with Rattus norvegicus [14] was 0% each time. For the same molecule, the 50% lethal dose (LD50) in series [2] was determined as 750 mg/kg. In the series with Rattus norvegicus [15], the percent of rats showing catalepsy at 20 mg/kg was 0%.
